Assay outcomes deposited in PubChem BioAssay by several laboratories.
Compounds with a hit are over-represented: about 9.2% of the library has one in this group of screens.
HCT116 PTEN-null – growth suppression of PTEN-null HCT116, primary screen, cell-based, CellTiter-Glo; AID 827, 2007; HCT116 PTEN-null viability, 60 h; active compounds read low; actives 1.2% (n = 140,000); viability, % at 10 µM;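 active = viability at or below a set limit, 4 SD under the median of all tested compounds, cut at about 3.7% in these data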;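 also: PTEN knockout HCT116 line with beta catenin targeted HCT116 as companion control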
Dynein transport – inhibitors of GR-EGFP nuclear translocation, primary screen, dynein cargo transport inhibitor project, imaging, high-content, 3617.4 mouse cells; AID 1381, 2008; test concentration mostly 20 µM; stimulated with dexamethasone, 1 µM; active compounds read low; z-score, hits read low; actives 0.47% (n = 220,000);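 active = plate z-score of nuclear minus cytoplasmic receptor signal below a set negative limit, without overly bright fluorescence or cell loss, cut at about -3.5 in these data, passing the limit was not always enough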;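 also: z-score of nuclear minus cytoplasmic ring GR-EGFP intensity difference per well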
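Buffer or medium: tetracycline-free induction medium containing charcoal-stripped FBS / Reagent: dexamethasone agonist, 1.0 µM final, for 30 min / Technique: automated 10x imaging of fixed Hoechst-stained cells / Times: induction 48 h, compound 1 h, agonist 30 min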
Autophagy mod – autophagy modulators in MEF cells, primary screen, imaging, high-content, MEF GFP-LC3; MEF GFP-LC3 puncta imaging; test concentration mostly 10 µM; calls only at 10 µM (by protocol); actives 0.98% (n = 190,000); AID 463193, 2010;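 active = percentage of spot-positive cells more than 3 SD above its plate mean, without a fluorescence outlier flag or 80% toxicity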;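 also: spot-positive cell cutoff set from DMSO-treated cells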
bCat KO growth – primary screen for growth suppressors in beta-catenin knockout HCT116 cells (colon tumor, human); HCT116 beta-catenin knockout viability, CellTiter-Glo, 60 h; active compounds read low; actives 1.5% (n = 140,000); viability, % at 10 µM; AID 818, 2007;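 active = viability at or under a set limit, the compound median less 4 SD, cut at about 6% in these data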;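 also: 0% = Hyamine 1622 control at 20 µM and 100% = untreated cell control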
L major viab – Leishmania major promastigote growth inhibition, primary screen; Leishmania major promastigotes, resazurin fluorescence viability; inhibition, % at 10 µM; actives 9% (n = 200,000); AID 1063, 2008; in the data active = inhibition above about 50%;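 also: promastigotes grown with compound for 44 hours at 28 °C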
An asterisk follows results filed as active; i = inactive; · = not tested or not shown; + = active, no number.

SMILES	HCT116 PTEN-null	Dynein transport	Autophagy mod	bCat KO growth	L major viab
COc1cc(/C=N/NC(=S)Nc2cccc(C(=O)O)c2)cc(OC)c1OC	88.4	1.47	i	89.5	-4.9
C=CCNC(=S)N/N=C(\C)c1ccccn1	7.3	0.305	i	7.0	99.7*
CC(=O)N1c2ccccc2C2(O)N=C(C)SC12 (stereo not drawn)	82.5	-1.4	i	82.8	13.0
OCCNCCCOc1cc(Cl)ccc1Cl	·	0.681	i	·	9.6
COc1ccc(Br)cc1S(=O)(=O)n1ccnc1	·	-0.103	i	·	62.9*
Nc1c(C(=O)Nc2ccc(Cl)c(Cl)c2)sc2nc(-c3cccnc3)ccc12	97.3	0.92	i	95.9	58.9*
Cc1ccc(C(C(=O)NC(C)(C)C)N(Cc2ccccc2)C(=O)c2snc(C(N)=O)c2N)o1 (stereo not drawn)	·	-0.0762	i	·	54.5*
CNc1nc(NC)nc(-n2c(C(F)(F)F)nc3ccccc32)n1	85.5	0.616	i	103.9	11.0
CCOc1ccccc1Nc1nc(-c2sc(NC(=O)c3cccc(Cl)c3)nc2C)cs1	6.5	-0.453	i	5.1*	12.1
CCOC(=O)c1c(C)n(C)c2ccc(O)c(CN3CCN(C)CC3)c12	98.2	-0.539	i	93.8	-3.3
COCCn1c(=NC(=O)c2ccc(S(=O)(=O)N3CCc4ccccc4C3)cc2)sc2cc(S(N)(=O)=O)ccc21	80.4	-0.944	i	68.6	99.0*
COc1ccccc1NS(=O)(=O)c1ccc(O)c(NC(=S)NCC2CCCO2)c1 (stereo not drawn)	·	-0.0468	·	·	·
COc1ccc(-c2c(C(C)=O)c(C)nc3sc4c(=O)[nH]nnc4c23)cc1	102.1	-0.616	i	96.3	58.9*
O=C(N/N=C/c1cc(Cl)ccc1O)c1ccccc1Br	·	-0.524	i	·	98.1*
Cc1ccc(CNc2ccc(O)cc2)cc1	24.3	-0.885	i	37.2	98.8*
COC(=O)C(NS(=O)(=O)c1ccc(C)cc1)c1ccccc1 (stereo not drawn)	·	0.347	i	·	-3.6
CS(=O)(=O)c1ccc2nc(NC(=O)C3CCCO3)sc2c1 (stereo not drawn)	·	-0.432	i	·	-6.9
NC(=O)Cn1c(=O)n(CCc2ccccc2)c(=O)c2c3c(sc21)CCCC3	87.4	-1.79	i	73.7	-3.8
COc1cccc(C(=O)NN/C(C)=C/C(=O)C(F)(F)C(F)(F)C(F)(F)F)c1	64.0	0.067	i	62.3	1.2
COc1ccccc1N1CCN(c2ccc(-c3ccccc3)nn2)CC1	9.7	-0.618	i	12.5	64.2*
COCc1cc(C)nc(SCC[N+](C)(C)CC(=O)Nc2cccc(C(F)(F)F)c2)c1C#N	·	0.443	i	·	-3.0
O=C(NNc1c2ccccc2nc2ccccc12)c1ccccc1O	43.1	-0.546	i	42.4	21.0
Cc1cccc(C)c1N(CC(=O)N/N=C/c1cc(Br)c(C)o1)S(C)(=O)=O	95.5	-0.133	i	92.5	70.5*
CC(C)(C(=O)O)n1cncn1	·	-0.652	i	·	-10.7
O=C(CNC(=O)c1ccc(F)cc1)N/N=C/c1cn[nH]c1-c1ccccc1	95.4	-0.169	i	83.5	-2.5
SMILES	HCT116 PTEN-null	Dynein transport	Autophagy mod	bCat KO growth	L major viab
CC1CN(CC(O)COc2ccc(C(=O)c3ccccc3)cc2)CC(C)O1 (stereo not drawn)	94.8	1.28	i	91.2	79.0*
CC1=NN(C(=O)c2ccc(C)o2)C(O)(c2ccccc2)C1 (stereo not drawn)	93.2	2.9	i	82.8	3.6
COc1ccc(C(=O)NC(=S)NNC(=O)c2ccc(NC(C)=O)cc2)cc1Br	·	0.962	i	·	76.6*
Cc1nc(C)n(CC(O)COc2ccc(C(=O)c3ccccc3)cc2)n1 (stereo not drawn)	69.2	-0.912	i	74.8	2.0
O=C(c1ccccc1)N(Cc1ccco1)C1CCS(=O)(=O)C1 (stereo not drawn)	95.9	0.28	i	103.4	-6.3
N#C/C(=C\c1cn(-c2ccccc2)nc1-c1cc2ccccc2o1)c1nc2ccccc2[nH]1	62.5	-0.723	+	81.8	6.8
COCC(=O)NNS(=O)(=O)c1ccccc1[N+](=O)[O-]	99.1	0.559	i	95.8	54.2*
O=[N+]([O-])c1ccc2nc(-c3ccc(OC(F)F)cc3)cn2c1	·	-0.0878	i	·	-4.5
NN/C(=C\[N+](=O)[O-])Nc1ccc(Cl)cc1	·	-0.312	i	·	11.2
CCOCCCn1c(=NC(=O)c2ccco2)c(C(=O)OCC)cc2c(=O)n3cccc(C)c3nc21	·	-1.38	·	·	·
O=C(Nc1cccc(C(F)(F)F)c1)c1cc(-c2ccc(F)cc2)on1	93.0	-0.592	i	102.2	-6.3
Cc1nn(CC(=O)N2CCN(C)CC2)c(=O)c2ccccc12	·	0.78	i	·	-7.8
CN(C(=O)c1ccc(OC2CCN(CCc3ccccc3)CC2)cc1)C1CCCCC1	·	-0.0606	i	·	91.5*
Cc1nn(-c2ccccc2)c(Cl)c1C(=O)NCCCCNC(=O)c1c(C)nn(-c2ccccc2)c1Cl	97.4	-0.649	i	96.1	8.2
Cn1nccc1NC(=O)CSCC(=O)O	·	0.201	·	·	·
Cc1cc(C)c[n+](C(C)C(=O)c2ccc(-c3ccccc3)cc2)c1 (stereo not drawn)	14.6	0.26	i	16.6	67.4*
CC1CCN(CCCNC(=O)c2ccc3c(=O)n(CCc4ccccc4)c(=O)[nH]c3c2)CC1	78.2	2.01	i	76.2	97.3*
CCOC(=O)c1sc(NC(=O)/C=C/c2ccc(F)cc2)nc1C	·	-1.04	i	·	-5.3
Cn1nnc(NCc2cc(Br)ccc2OCc2cccs2)n1	88.9	1.27	i	88.0	89.3*
Cc1ccc(C(=O)NCC(=O)Nc2ccccc2C(F)(F)F)cc1	99.3	1.55	i	97.4	-0.2
Cc1sc(NC(=O)c2cc(-c3ccc(Cl)cc3)nc3ccccc23)c(C(N)=O)c1C	1.0*	1.88	i	3.9*	-3.5
CC1CN(C(=O)c2ccc(COc3ccccc3Br)o2)CC(C)O1 (stereo not drawn)	·	-0.485	i	·	-0.9
CCn1c(=O)n(CC)c2cc(S(=O)(=O)Nc3c(C)cccc3C)ccc21	101.3	0.536	i	84.3	98.4*
CC(=O)c1c(C)[nH]c(C2=NNC(=NCc3ccccc3)SC2)c1C	·	-0.859	i	·	1.5
CCOc1cc(CNc2ccccc2)cc(Br)c1OCc1ccc(F)cc1	67.8	-0.362	i	82.0	48.8
CN1CCN(C(=O)CCN2C(=O)/C(=C/c3ccccc3Cl)SC2=S)CC1	·	-1.66	i	·	100.1*
